Bioassay records from PubChem BioAssay.
In the library only some 1.8% were active in any assay of this set; here they are far more common.
TDP2 inh = blocks human TDP2 phosphodiesterase activity. O95551. recombinant TDP2, T5PNP hydrolysis, p-nitrophenol absorbance 415 nm. inhibition, % at 12.8 µM. hit rate 0.34% among 370,000. AID 720702;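 active means inhibition above the mean of all tested compounds plus 3 SD, set per campaign, cut at about 25% in these data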
Target sequence (O95551 whole entry, looked up): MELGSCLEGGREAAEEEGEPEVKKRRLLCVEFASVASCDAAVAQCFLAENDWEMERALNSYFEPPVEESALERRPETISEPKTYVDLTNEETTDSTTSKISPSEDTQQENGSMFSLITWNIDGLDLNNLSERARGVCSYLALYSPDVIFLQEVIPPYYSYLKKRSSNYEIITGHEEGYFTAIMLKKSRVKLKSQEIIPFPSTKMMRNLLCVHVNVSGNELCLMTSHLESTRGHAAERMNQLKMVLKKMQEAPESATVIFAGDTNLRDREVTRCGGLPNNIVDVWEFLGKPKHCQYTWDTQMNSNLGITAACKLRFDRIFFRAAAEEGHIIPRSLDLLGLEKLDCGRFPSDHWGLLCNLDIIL
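Material: recombinant human TDP2; quantity: TDP2 enzyme at 120 nM final; medium: Tris-HCl pH 7.5 with MgCl2; compound: single concentration, 12.8 µM nominal, with 1% DMSO; incubation: 2 h enzyme incubation at 37 °C; signal: epi absorbance; measure: percent inhibition; benchmarks: high control without enzyme, low control DMSO plus TDP2; repeats: singlicate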
core dimer inh = HCV core protein dimerization inhibition | TR-FRET GST/Flag-core106 dimerization, 1536-well | inhibition, % at 5 µM | hit rate 0.33% among 300,000 | AID 1899;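 active means inhibition above the mean of all tested compounds plus 3 SD, set per screening campaign, cut at about 45% in these data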
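Assay system: GST-tagged and Flag-tagged HCV core protein residues 1-106 / Times: compound-protein-antibody incubation 4 h at 22.5 °C / Signal: time-resolved FRET, ex 340 nm, em 617 and 671 nm / Evaluation: % inhibition based on acceptor/donor emission ratio / Benchmarks: wells lacking GST-core106 and wells with excess unlabelled core106 / Repeats: singlicate, one well per compound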
UHRF1 binding = UHRF1 methyl-DNA binding inhibition; Q96T88; UHRF1 binding to methylated oligo, TR-FRET; inhibition, % at 4.4 µM; hit rate 0.75% among 370,000; AID 687016; in the data active means inhibition above about 21%;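 further: UHRF1 SRA domain binding a hemimethylated CpG hairpin DNA probe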
MBD2 inh = MBD2-methylated oligo binding inhibition. hit rate 0.31% among 370,000. TR-FRET, MBD2 binding to methylated oligonucleotide. inhibition, % at 4.4 µM. AID 686964. Q9UBB5; in the data active means inhibition above about 13%
LEDGF integ inh = blocks HIV-1 LEDGF/p75-dependent DNA integration. TR-FRET IN-LEDGF/p75 DNA integration, Eu/Cy5. inhibition, % at 3.7 µM. hit rate 0.64% among 370,000;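 active means inhibition above the screen-wide mean plus 3 SD, cut at about 13% in these data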;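 further: signal is the Cy5 over europium emission ratio at 671 and 618 nm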
Of the large screens only hits and unclear results are named; the others gave an inactive call.

O=C(CSc1nc2ccccc2c(=O)n1-c1ccc(Cl)cc1)NNC(=S)Nc1ccccc1	none (no result: core dimer inh)
O=C(N/N=C/c1ccc([N+](=O)[O-])o1)c1cc(-c2ccc(-c3ccccc3)cc2)nc2ccccc12	core dimer inh 67.0
C#Cc1ccc(NC(=O)C2(C)CCN2C(=O)C/C=C/c2ccccc2)cc1 (configuration not stated)	none (no result: core dimer inh)
Cc1cccc(NC(=O)COC(=O)CNC(=O)C2CCCCC2)c1	none
Cc1cccc(NC(=S)N(CCN(C)C)C(C)c2cccnc2)c1 (configuration not stated)	none
Cc1ccc(NC(=O)[C@@H]2CC(=O)O[C@@H]2c2ccccc2)cc1C	none (no result: core dimer inh)
COC(=O)[C@]12C[C@H](CC(=O)N3CCCC3)C(=O)N(Cc3ccc(Cl)cc3Cl)C1=C[C@H](COCc1ccccc1)O[C@@H]2C	none (no result: core dimer inh)
CCNC(=O)Nc1ccc2c(c1)C(=O)N(C)[C@H]1CC[C@H](CC(=O)N[C@H](C)c3ccccc3)O[C@@H]1CO2	none (no result: core dimer inh)
COc1cccc(NC(=O)Nc2c(-c3ccc(C(F)(F)F)cc3)nc3ncccn23)c1	none (no result: core dimer inh)
COc1ccc(-n2c(SCC(=O)Nc3ccccc3)nnc2-c2ccc(NS(=O)(=O)c3ccc(C)cc3)cc2)cc1	core dimer inh 51.7
Cc1cc(NC(=O)CN(C)C)c([N+](=O)[O-])cc1C	UHRF1 binding 41.8
CC1CCCCC1n1c(-c2cccnc2)n[nH]c1=S (configuration not stated)	UHRF1 binding 72
CCOC(=O)[C@]12CCCC=C1N(Cc1ccc(OC)cc1)C(=O)[C@@H]2CC(=O)NCc1cccc2ccccc12	none (no result: core dimer inh)
CN(C)S(=O)(=O)n1cc(/C=C(\NC(=O)c2ccccc2F)C(=O)N2CCCCC2)c2ccccc21	UHRF1 binding 23.7 (no result: core dimer inh)
COCc1c(C(N)=O)nnn1-c1nonc1N	UHRF1 binding 32
c1ccc2c(C(c3nnnn3-c3ccc4c(c3)OCCO4)N3CCOCC3)ccnc2c1 (configuration not stated)	UHRF1 binding 22.4 (no result: core dimer inh)
Cc1cccc(Nc2nn3c(=O)c4ccccc4nc3s2)c1	core dimer inh 69
Cc1ccc(OCC(=O)NNC(=O)c2cccnc2)cc1	UHRF1 binding 26.6
O=S1(=O)CC2c3ccccc3CN2CN1Cc1ccc(F)cc1 (configuration not stated)	none (no result: core dimer inh)
O=C(C1CCN(c2ncnc3c2sc2cccc(F)c23)CC1)N1CCN(Cc2ccccc2)CC1	none (no result: core dimer inh)
Cc1c(C=O)c(Cl)n(C)c(=O)c1C#N	TDP2 inh 39.0
O=C1c2ccccc2C(Nc2ccc3c(c2)OCO3)N1Cc1ccc2c(c1)OCO2 (configuration not stated)	core dimer inh 50
CCCOc1ccc(/C=C/C(=O)O)cc1OC	none
CC(C)[C@H](NC(=O)c1ccco1)C(=O)N1CCC[C@H]1C(=O)NCc1ccccc1	none (no result: core dimer inh)
c1cc2c3c(cccc3c1)NC1(CCCCCC1)N2	core dimer inh 51.7
O=C(Nc1ccc(N2CCOCC2)cc1)c1ccc2nc(-c3ccco3)c(-c3ccco3)nc2c1	none
Cc1c(C)n(Cc2ccc(-c3ccccc3C(=O)O)cc2)c2ccc(C(=O)N[C@@H](C)c3ccc(Br)cc3)cc12	none (no result: core dimer inh)
Cc1ccc(C(C(=O)NC2CCCCC2)N(CCC(C)C)C(=O)CNC(=O)c2ccco2)o1 (configuration not stated)	UHRF1 binding 21
COc1ccc(N2CCN(c3ccc4nnc(CCC(=O)Nc5ccc(C)cc5)n4n3)CC2)cc1	UHRF1 binding 21
O=C(O)c1ccccc1CC(CCc1ccccc1)C(=O)O (configuration not stated)	UHRF1 binding 21 (no result: core dimer inh)
Cc1ccc(S(=O)(=O)Nc2cc(C(=O)O)ccc2N2CCCCC2)cc1	none
COC(=O)C[C@@H]1CC[C@H]2[C@@H](COc3ccc(NS(=O)(=O)c4ccccc4F)cc3C(=O)N2C)O1	none (no result: core dimer inh)
COC(=O)[C@@]12CCCCC3=C1N(CCC3)C(=O)[C@H]2CC(=O)NCc1ccc(C)o1	none (no result: core dimer inh)
COc1ccc(CC(=O)OCC(=O)NCc2ccc3c(c2)OCO3)cc1OC	none (no result: core dimer inh)
CCOC(=O)c1cc(NC(=O)Cc2ccc(S(=O)(=O)N3CCOCC3)s2)cc(C(=O)OCC)c1	UHRF1 binding 26
O=C(CSc1nncs1)N1CCN(C(=O)c2ccco2)CC1	UHRF1 binding 36.5
O=C(COC(=O)Cc1ccc(S(=O)(=O)N2CCCCC2)s1)Nc1ccc2c(c1)OCO2	core dimer inh 63
O=C1CCCc2oc3c(c21)CCCC3	UHRF1 binding 23
CN(C)c1ccc(/C=N\NC(=O)c2cccc(S(=O)(=O)N(C)C)c2)cc1	none (no result: core dimer inh)
CCOC(=O)c1sc(NC(=O)Nc2ccccc2F)nc1C	none
Cc1cc(C)c2sc(NNC(=O)c3ccc(S(=O)(=O)N4CCc5ccccc5C4)cc3)nc2c1	core dimer inh 64, LEDGF integ inh 19
COc1ccc(OC)c2sc(N3CCN(c4ccccc4)CC3)nc12	none
Nc1ccc(-c2nc3ccc(N)cc3[nH]2)cc1	none
CNC1=C(N(C(C)=O)c2ccc(Br)cc2)C(=O)c2ccccc2C1=O	TDP2 inh 53, LEDGF integ inh 23
CN1CCN(CCc2nc3cc(NC(=O)COc4ccccc4)ccc3n2C)CC1	none
CCc1cc(C(=O)N=Nc2c(O)[nH]c3ccc([N+](=O)[O-])cc23)c2ccccc2n1	core dimer inh 58.0
CCCCNC(=O)NC1CCN(CC(=O)Nc2ccc3c(c2)OCCO3)CC1	UHRF1 binding 32 (no result: core dimer inh)
O=C(Nc1ccc(Br)cc1)c1ccco1	none
Cc1ccccc1C(=O)N=c1ccn(-c2nc3ccccc3nc2NS(=O)(=O)c2ccc(F)cc2)cc1	UHRF1 binding 20.9
O=C(N/N=C/c1ccc(O)c(O)c1)N/N=C/c1ccc(O)c(O)c1	LEDGF integ inh 91 (no result: core dimer inh)
Cc1nn(-c2ccccc2)c(C)c1C(=O)OC/C(O)=C(\C#N)c1nc2ccccc2[nH]1	core dimer inh 67.3
C=c1[nH]cc(C(C)c2c(C)n(C)c3ccccc23)/c1=C/C (configuration not stated)	none (no result: core dimer inh)
NC(=O)CSc1nnc(-c2ccc(S(=O)(=O)N3CCCCC3)cc2)n1-c1ccccc1	UHRF1 binding 40.4
Cc1ccc(CNCCNCCO)s1	UHRF1 binding 22
CCNC(=S)NNC(=O)c1csc2c1CCC(C)C2 (configuration not stated)	none
O=C1NC(=O)/C(=C\c2ccc(Br)o2)S1	UHRF1 binding 45
COC(=O)C1CN(C2CCCC2)CCS(=O)(=O)N1Cc1cn(Cc2ccccc2)nn1 (configuration not stated)	none (no result: core dimer inh)
Cc1ccc(CCNS(=O)(=O)c2c(C)nc3sccn3c2=O)cc1	UHRF1 binding 23
